Assay results as given in ChEMBL document CHEMBL3580575, “Monocarboxylate transporter 1 inhibitors as potential anticancer agents” (ACS Med Chem Lett, 2015).

Tests used:
[1] = biological target: T1, Monocarboxylate transporter 1 (Rattus norvegicus, UniProt P53987); experiment: Inhibition of MCT1-mediated lactate transport in rat RBE4 cells incubated for 15 mins by [14C]-lactate uptake assay; format: cell-based
T1 sequence (P53987 whole entry): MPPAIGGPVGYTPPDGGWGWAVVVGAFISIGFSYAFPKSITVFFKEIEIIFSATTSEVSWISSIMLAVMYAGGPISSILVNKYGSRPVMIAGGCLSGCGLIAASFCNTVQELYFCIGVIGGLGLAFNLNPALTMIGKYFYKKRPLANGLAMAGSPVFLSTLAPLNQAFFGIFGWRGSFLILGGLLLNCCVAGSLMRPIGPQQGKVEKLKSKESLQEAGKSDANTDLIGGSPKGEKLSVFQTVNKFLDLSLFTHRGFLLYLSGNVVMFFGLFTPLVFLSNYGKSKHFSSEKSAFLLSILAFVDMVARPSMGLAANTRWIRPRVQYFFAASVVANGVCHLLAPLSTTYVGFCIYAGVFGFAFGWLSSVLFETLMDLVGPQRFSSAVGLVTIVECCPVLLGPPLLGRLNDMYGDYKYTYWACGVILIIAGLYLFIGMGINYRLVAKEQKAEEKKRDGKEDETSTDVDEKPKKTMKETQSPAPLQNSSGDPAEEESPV
Method in brief: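 MCT1 inhibition measured as [14C]-lactate uptake in rat brain endothelial RBE4 cells, which highly express MCT1 (Western blot). IC50 is the test-compound concentration causing 50% transport inhibition.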

Mus musculus [2] = experiment: Drug elimination in CD1(ICR) mouse at 100 mg/kg, ip by LC-MS/MS method; format: ADME, organism-based; details: in vivo
Method in brief: (§1)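 Preliminary pharmacokinetics in ICR mice. Sixty mice were split into two groups and given 100 mg/kg, one group intraperitoneally and the other intragastrically.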

Mus musculus [3] = experiment: Toxicity in CD1(ICR) mouse assessed as survival at 6.67 mg/kg, ip bid for 3 weeks; format: organism-based; details: in vivo, 504 h
Method in brief: (§2)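 Healthy ICR mice were given 6.67 mg/kg ip, twice daily, in 0.1% DMSO in saline for three weeks. Survival and body weight gain were recorded and compared with a control group.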

Mus musculus [4] = experiment: Toxicity in CD1(ICR) mouse assessed as induction of weight gain at 50 mg/kg, po bid for 3 weeks; format: organism-based; details: in vivo, 504 h
Method in brief: (§3)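 In a follow-up systemic toxicity study, healthy ICR mice were dosed at 50 mg/kg either by oral gavage twice daily or ip once daily. Mortality and body weight gain were compared with a control group.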

[5] = Tmax in CD1(ICR) mouse at 100 mg/kg, ig by LC-MS/MS method; format: ADME, organism-based; details: in vivo, po; method in brief: as §1
[6] = Tmax in CD1(ICR) mouse at 100 mg/kg, ip by LC-MS/MS method; format: ADME, organism-based; details: in vivo; method in brief: as §1
Mus musculus [7] = experiment: Toxicity in CD1(ICR) mouse assessed as survival at 6.67 mg/kg, ip bid for 3 weeks; details: in vivo, 504 h
Mus musculus [8] = experiment: Toxicity in CD1(ICR) mouse assessed as survival at 50 mg/kg, po bid for 3 weeks; format: organism-based; details: in vivo, 504 h; method in brief: as §3
Mus musculus [9] = experiment: Drug elimination in CD1(ICR) mouse at 100 mg/kg, ig by LC-MS/MS method; format: ADME, organism-based; details: in vivo, po; method in brief: as §1
Mus musculus [10] = experiment: Toxicity in CD1(ICR) mouse assessed as induction of weight gain at 6.67 mg/kg, ip bid for 3 weeks; format: organism-based; details: in vivo, 504 h; method in brief: as §2
[11] = Solubility in water; format: physicochemical
Mus musculus [12] = experiment: Toxicity in CD1(ICR) mouse assessed as induction of weight gain at 50 mg/kg, ip qd for 3 weeks; format: organism-based; details: in vivo, 504 h; method in brief: as §3
Mus musculus [13] = experiment: Toxicity in CD1(ICR) mouse assessed as survival at 50 mg/kg, ip qd for 3 weeks; format: organism-based; details: in vivo, 504 h; method in brief: as §3
Mus musculus [14] = experiment: Toxicity in CD1(ICR) mouse assessed as induction of weight gain at 6.67 mg/kg, ip bid for 3 weeks; details: in vivo, 504 h

Structure (SMILES)	IC50 [1]	also measured
N#C/C(=C\c1ccc([N+](=O)[O-])cc1)C(=O)O	0.5 µM	
CCc1ccc(/C=C(\C#N)C(=O)O)cc1	0.5 µM	
N#C/C(=C\c1ccc(Cl)cc1)C(=O)O	0.5 µM	
N#C/C(=C\c1ccc(Br)cc1)C(=O)O	0.5 µM	
N#C/C(=C\c1ccc(C#N)cc1)C(=O)O	0.5 µM	
N#C/C(=C\c1ccc2c(c1)OCO2)C(=O)O	0.5 µM	
CCN(CC)c1ccc(/C=C(\C#N)C(=O)O)cc1	0.07 µM	
CCCN(CCC)c1ccc(/C=C(\C#N)C(=O)O)cc1	0.01 µM	
CCCCN(CCCC)c1ccc(/C=C(\C#N)C(=O)O)cc1	0.03 µM	
CC(C)CN(CC(C)C)c1ccc(/C=C(\C#N)C(=O)O)cc1	0.1 µM	
CCCCCN(CCCCC)c1ccc(/C=C(\C#N)C(=O)O)cc1	0.14 µM	
CCCCCCN(CCCCCC)c1ccc(/C=C(\C#N)C(=O)O)cc1	0.88 µM	
C=CCN(CC=C)c1ccc(/C=C(\C#N)C(=O)O)cc1	0.11 µM	
C#CCN(CC#C)c1ccc(/C=C(\C#N)C(=O)O)cc1	0.4 µM	
N#C/C(=C\c1ccc(N(c2ccccc2)c2ccccc2)cc1)C(=O)O	0.03 µM	
N#C/C(=C\c1ccc(N2CCCC2)cc1)C(=O)O	0.07 µM	
N#C/C(=C\c1ccc(N2CCCCC2)cc1)C(=O)O	0.14 µM	
CCCN(CCC)c1ccc(/C=C(\C#N)C(=O)O)c(OC)c1	0.012 µM	
COc1cc(N(CC(C)C)CC(C)C)ccc1/C=C(\C#N)C(=O)O	0.011 µM	
CCCCCN(CCCCC)c1ccc(/C=C(\C#N)C(=O)O)c(OC)c1	0.034 µM	
COc1cc(N(c2ccccc2)c2ccccc2)ccc1/C=C(\C#N)C(=O)[O-].[Na+]	0.011 µM	Drug excretion (Mus musculus [2]): <= 24 hr; Activity (Mus musculus [3]): Non-toxic; Activity (Mus musculus [4]): Non-toxic; Tmax [5]: 18 min; Tmax [6]: 15 min; Activity (Mus musculus [7]): Non-toxic; Activity (Mus musculus [8]): Non-toxic; Drug excretion (Mus musculus [9]): <= 24 hr; Activity (Mus musculus [10]): Non-toxic; solubility [11]: 1 mg/mL; Activity (Mus musculus [12]): Non-toxic; Activity (Mus musculus [13]): Non-toxic; Activity (Mus musculus [14]): Non-toxic
C=CCN(CC=C)c1ccc(/C=C(\C#N)C(=O)O)c(OC)c1	0.029 µM	
COc1cc(N2CCCC2)ccc1/C=C(\C#N)C(=O)[O-].[Na+]	0.048 µM	solubility [11]: > 7 mg/mL
COc1cc(N2CCCCC2)ccc1/C=C(\C#N)C(=O)[O-].[Na+]	0.025 µM	solubility [11]: > 7 mg/mL
Cc1ccc(/C=C(\C#N)C(=O)O)cc1	0.5 µM	
CN(C)c1ccc(/C=C(\C#N)C(=O)O)cc1	0.14 µM	
COc1ccc(/C=C(\C#N)C(=O)O)cc1	0.5 µM	
N#C/C(=C\c1ccc(F)cc1)C(=O)O	0.5 µM	
